Measured values as given in ChEMBL document CHEMBL1152917, “Benzothiophene piperazine and piperidine urea inhibitors of fatty acid amide hydrolase (FAAH)” (2009).
Calls of active or inactive are those of the source.

What was measured:
Rattus norvegicus [1] = assay: Antihyperalgesic activity in complete Freund's adjuvant-induced rat inflammatory pain model assessed as reduction in mechanical allodynia at 10 mg/kg, ip; assay type: functional, organism-based; set-up: dose 10 mg/kg
Procedure, shortened: (§1)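 Rat CFA inflammatory pain model: complete Freund's adjuvant injected subcutaneously into hind paw plantar surface; testing at day 5 post-injection. Compound given ip at 3, 10 and 30 mg/kg; naproxen 10 mg/kg ip as reference. Mechanical paw weight threshold measured 4 h after dosing, compared with vehicle group; n = 8 rats/group.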

[2] = molecular target: T1, Fatty-acid amide hydrolase 1 (Homo sapiens) (UniProt O00519); assay: Inhibition of histidine6-tagged FAAH from human liver proteomes at 10 to 100 uM
T1 sequence (whole entry): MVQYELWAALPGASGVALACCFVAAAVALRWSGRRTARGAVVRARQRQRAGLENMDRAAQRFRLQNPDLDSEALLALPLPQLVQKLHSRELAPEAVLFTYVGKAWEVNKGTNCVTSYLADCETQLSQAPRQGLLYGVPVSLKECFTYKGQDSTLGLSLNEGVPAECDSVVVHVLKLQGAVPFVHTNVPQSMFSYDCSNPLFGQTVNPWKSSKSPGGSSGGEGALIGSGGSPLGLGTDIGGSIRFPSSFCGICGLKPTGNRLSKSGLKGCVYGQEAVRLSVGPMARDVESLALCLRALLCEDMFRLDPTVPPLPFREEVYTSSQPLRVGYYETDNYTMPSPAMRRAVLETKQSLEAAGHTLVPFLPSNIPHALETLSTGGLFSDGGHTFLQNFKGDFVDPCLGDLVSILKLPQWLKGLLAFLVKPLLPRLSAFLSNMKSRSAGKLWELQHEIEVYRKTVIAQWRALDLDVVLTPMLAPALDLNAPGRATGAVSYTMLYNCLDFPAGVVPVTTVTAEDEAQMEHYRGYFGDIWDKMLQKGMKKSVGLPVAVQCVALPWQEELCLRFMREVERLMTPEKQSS
Procedure, shortened: (§2)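 Competitive activity-based protein profiling with FP probe labeling of serine hydrolases. Proteomes used: soluble mouse liver, mouse kidney, human liver and human heart, plus human brain membrane. Compounds tested at 100 μM, reference at 10 and 100 μM. Inhibited bands were read by gel; FAAH and off-target labeling were judged by band loss.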

[3] = molecular target: T1, Fatty-acid amide hydrolase 1 (Homo sapiens); assay: Inhibition of histidine6-tagged FAAH from human brain proteomes at 10 to 100 uM; procedure, shortened: as §2
[4] = molecular target: T1, Fatty-acid amide hydrolase 1 (Homo sapiens); assay: Inhibition of histidine6-tagged FAAH from human heart proteomes at 10 to 100 uM; procedure, shortened: as §2
[5] = molecular target: T2, Fatty-acid amide hydrolase 1 (Mus musculus) (UniProt O08914); assay: Inhibition of histidine6-tagged FAAH from mouse liver proteomes at 10 to 100 uM; procedure, shortened: as §2
T2 sequence (whole entry): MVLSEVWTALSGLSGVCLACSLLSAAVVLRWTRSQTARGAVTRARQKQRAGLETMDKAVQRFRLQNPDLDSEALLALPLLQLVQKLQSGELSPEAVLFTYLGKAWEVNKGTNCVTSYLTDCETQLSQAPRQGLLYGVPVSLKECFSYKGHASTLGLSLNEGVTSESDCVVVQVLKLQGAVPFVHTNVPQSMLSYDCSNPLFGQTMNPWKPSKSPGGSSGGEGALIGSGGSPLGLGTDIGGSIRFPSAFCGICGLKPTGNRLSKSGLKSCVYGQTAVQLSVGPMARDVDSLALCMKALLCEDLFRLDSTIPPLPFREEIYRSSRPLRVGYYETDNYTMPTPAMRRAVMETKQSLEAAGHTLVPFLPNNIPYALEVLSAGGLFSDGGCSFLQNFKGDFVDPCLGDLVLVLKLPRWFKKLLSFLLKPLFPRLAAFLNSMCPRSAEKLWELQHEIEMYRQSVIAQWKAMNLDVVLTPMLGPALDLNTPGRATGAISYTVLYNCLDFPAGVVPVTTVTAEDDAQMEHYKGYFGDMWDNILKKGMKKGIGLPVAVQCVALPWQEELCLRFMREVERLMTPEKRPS

[6] = molecular target: T2, Fatty-acid amide hydrolase 1 (Mus musculus); assay: Inhibition of histidine6-tagged FAAH from mouse kidney proteomes at 10 to 100 uM; assay type: tissue-based; procedure, shortened: as §2
[7] = molecular target: T3, Fatty-acid amide hydrolase 1 (Rattus norvegicus) (UniProt P97612); assay: Ratio of Kinact to Ki for histidine6-tagged rat FAAH
T3 sequence (whole entry): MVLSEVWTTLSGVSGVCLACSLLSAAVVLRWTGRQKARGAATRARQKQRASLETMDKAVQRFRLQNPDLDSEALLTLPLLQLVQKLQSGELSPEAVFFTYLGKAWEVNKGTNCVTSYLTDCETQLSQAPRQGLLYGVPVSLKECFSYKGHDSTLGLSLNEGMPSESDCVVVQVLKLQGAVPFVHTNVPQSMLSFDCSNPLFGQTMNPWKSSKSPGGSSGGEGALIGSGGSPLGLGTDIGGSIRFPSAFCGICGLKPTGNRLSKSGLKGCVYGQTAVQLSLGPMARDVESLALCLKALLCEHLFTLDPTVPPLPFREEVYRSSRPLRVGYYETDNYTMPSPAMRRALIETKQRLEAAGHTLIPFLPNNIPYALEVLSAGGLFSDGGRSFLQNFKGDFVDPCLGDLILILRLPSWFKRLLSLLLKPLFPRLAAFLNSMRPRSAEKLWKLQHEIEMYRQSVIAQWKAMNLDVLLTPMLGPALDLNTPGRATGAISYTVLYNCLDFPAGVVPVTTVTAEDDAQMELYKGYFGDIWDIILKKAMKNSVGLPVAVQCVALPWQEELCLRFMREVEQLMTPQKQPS
Procedure, shortened: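 Rat FAAH construct: aa 30–579, N-terminal transmembrane-deleted, N-terminal His6 tag, E. coli-expressed and purified to >95% purity. Activity read by a GDH-coupled enzyme assay in 384-well plates. Second-order kinact/Ki was derived from the linear slope of kobs versus [I], correcting with (1+[S]/Km).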

[8] = molecular target: T1, Fatty-acid amide hydrolase 1 (Homo sapiens); assay: Ratio of Kinact to Ki for histidine6-tagged human FAAH
Procedure, shortened: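 Human FAAH construct: aa 32–579, N-terminal transmembrane-deleted, N-terminal His6 tag, expressed in E. coli and purified to >95% by SDS–PAGE. Potency measured as kinact/Ki in a GDH-coupled FAAH assay in 384-well format. kobs was plotted against [I]; kinact/Ki came from the slope kinact/[Ki(1+[S]/Km)].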

Rattus norvegicus [9] = assay: Antihyperalgesic activity in complete Freund's adjuvant-induced rat inflammatory pain model assessed as reduction in mechanical allodynia after 4 hrs postdosing; assay type: functional; procedure, shortened: as §1

| inhibition [2] | inhibition [3] | inhibition [4] | inhibition [5] | inhibition [6] | Ratio [7] | Ratio [8] | Structure (SMILES) | Activity (Rattus norvegicus [1]) | Activity (Rattus norvegicus [9]) | minimal effective dose (Rattus norvegicus [9]; read-out: MED) |
| --- | --- | --- | --- | --- | --- | --- | --- | --- | --- | --- |
| Active | Active | Active | Active | Active | 1060 M⁻¹ s⁻¹ | < 10 M⁻¹ s⁻¹ | COc1ccc(NC(=O)N2CCN(Cc3sc4ccccc4c3C)CC2)cn1 | Active | Dose-dependent effect | 10 mg/kg |
| Active | Active | Active | Active | Active | 729 M⁻¹ s⁻¹ | 4470 M⁻¹ s⁻¹ | Cc1c(CC2CCN(C(=O)Nc3cccnc3)CC2)sc2ccc(F)cc12 |  |  |  |
